How the values were obtained:
Enterococcus faecalis = experiment: Antibacterial activity against Enterococcus faecalis ATCC 29212 assessed as diameter of inhibition zone by CLSI based disc-diffusion method; type: functional
In short: (§1)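 Strains were stored at −80 °C, then subcultured twice on tryptic soy agar for 24–48 h at 30 °C before the disc-diffusion test. The result was recorded as the inhibition-zone diameter.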

Enterococcus faecium = experiment: Antibacterial activity against Enterococcus faecium ATCC 6057 assessed as diameter of inhibition zone by CLSI based disc-diffusion method; type: functional; in short: as §1
Bacillus subtilis = experiment: Antibacterial activity against Bacillus subtilis ATCC 6633 assessed as diameter of inhibition zone by CLSI based disc-diffusion method; type: functional; in short: as §1
[1] = system: Staphylococcus epidermidis; experiment: Antibacterial activity against Staphylococcus epidermidis ATCC 12228 assessed as diameter of inhibition zone by CLSI based disc-diffusion method; type: functional; in short: as §1
[2] = Selectivity ratio of IC50 for cytotoxicity against human MRC5 cells assessed as inhibition of cell growth to MIC for antibacterial activity against methicillin-resistant Staphylococcus aureus ATCC 43300 assessed as inhibition of microbial growth; type: toxicity, cell-based
Staphylococcus aureus = experiment: Antibacterial activity against methicillin-resistant Staphylococcus aureus ATCC 43300 assessed as diameter of inhibition zone by CLSI based disc-diffusion method; type: functional
In short: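 Disc-diffusion on standard strain subcultured twice on tryptic soy agar (24–48 h, 30 °C) after storage at −80 °C; inhibition zone diameter read; linezolid disc (0.03 mg) as reference.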

Row | SMILES | diameter of the inhibition zone (DIZ) (Enterococcus faecalis) [mm] | diameter of the inhibition zone (DIZ) (Enterococcus faecium) [mm] | diameter of the inhibition zone (DIZ) (Bacillus subtilis) [mm] | diameter of the inhibition zone (DIZ) [1] [mm] | selectivity ratio [2] | diameter of the inhibition zone (DIZ) (Staphylococcus aureus) [mm]
1 | C[Si]1(C)OB(O)c2cc(F)c(SCCC(N)=O)c(F)c21 | 12 | 12 | 15 | 19 | – | –
2 | C[Si]1(C)OB(O)c2ccc(S)c(F)c21 | – | 18 | 23 | – | – | –
3 | C[Si]1(C)OB(O)c2cc(F)c(S(=O)(=O)Nc3ccc(F)cc3)c(F)c21 | – | – | – | 19 | 0.7 | 16
4 | C[Si]1(C)OB(O)c2ccc(SCCS(=O)(=O)c3ccccc3)c(F)c21 | 15 | – | 21 | 22 | – | –
5 | C[Si]1(C)OB(O)c2cc(F)c(S(=O)(=O)Cl)c(F)c21 | – | – | 15 | 13 | – | –
6 | CC(=O)NC[C@H]1CN(c2ccc(N3CCOCC3)c(F)c2)C(=O)O1 [LINEZOLID] | 15 | 14 | 30 | 26 | – | –
7 | C[Si]1(C)OB(O)c2cc(F)c(SCCC(=O)Nc3ncccn3)c(F)c21 | 13 | – | 15 | 11 | – | 12
8 | COC(=O)CCSc1ccc2c(c1F)[Si](C)(C)OB2O | – | – | 23 | 22 | – | 24
9 | C[Si]1(C)OB(O)c2cc(F)c(SCCC(=O)Nc3cnccn3)c(F)c21 | 13 | 15 | 19 | 22 | – | 25
10 | C[Si]1(C)OB(O)c2cc(F)c(SCCC(=O)OCCCCCC[n+]3ccccc3)c(F)c21.O=S(=O)([O-])C(F)(F)F | – | – | – | – | – | 17
11 | C[Si]1(C)OB(O)c2cc(F)c(SCCC(=O)N3CCOCC3)c(F)c21 | – | – | 14 | 19 | – | –
12 | C[Si]1(C)OB(O)c2cc(F)c(S(=O)(=O)N3CCOCC3)c(F)c21 | – | – | 12 | – | – | –
13 | C[Si]1(C)OB(O)c2ccc(SCCC(=O)OCCCCCC[n+]3ccccc3)c(F)c21.O=S(=O)([O-])C(F)(F)F | 12 | 12 | 19 | 21 | – | 18
14 | C[Si]1(C)OB(O)c2cc(F)c(S)c(F)c21 | – | 24 | 22 | 24 | – | –
15 | Cc1cc(NC(=O)CCSc2c(F)cc3c(c2F)[Si](C)(C)OB3O)no1 | 12 | 14 | 17 | 13 | – | 14
